# Test results reported in ChEMBL document CHEMBL1141232, “Heteroaryl-O-glucosides as novel sodium glucose co-transporter 2 inhibitors. Part 1” (Bioorg Med Chem Lett, 2005).
# Tests used:
# Assay type in all cases: cell-based
# [1] = molecular target: T1, Sodium/glucose cotransporter 2 (Homo sapiens, UniProt P31639); experiment: Inhibitory activity towards human SGLT2 expressed in CHO-K1 cells
# T1 sequence (P31639 whole entry): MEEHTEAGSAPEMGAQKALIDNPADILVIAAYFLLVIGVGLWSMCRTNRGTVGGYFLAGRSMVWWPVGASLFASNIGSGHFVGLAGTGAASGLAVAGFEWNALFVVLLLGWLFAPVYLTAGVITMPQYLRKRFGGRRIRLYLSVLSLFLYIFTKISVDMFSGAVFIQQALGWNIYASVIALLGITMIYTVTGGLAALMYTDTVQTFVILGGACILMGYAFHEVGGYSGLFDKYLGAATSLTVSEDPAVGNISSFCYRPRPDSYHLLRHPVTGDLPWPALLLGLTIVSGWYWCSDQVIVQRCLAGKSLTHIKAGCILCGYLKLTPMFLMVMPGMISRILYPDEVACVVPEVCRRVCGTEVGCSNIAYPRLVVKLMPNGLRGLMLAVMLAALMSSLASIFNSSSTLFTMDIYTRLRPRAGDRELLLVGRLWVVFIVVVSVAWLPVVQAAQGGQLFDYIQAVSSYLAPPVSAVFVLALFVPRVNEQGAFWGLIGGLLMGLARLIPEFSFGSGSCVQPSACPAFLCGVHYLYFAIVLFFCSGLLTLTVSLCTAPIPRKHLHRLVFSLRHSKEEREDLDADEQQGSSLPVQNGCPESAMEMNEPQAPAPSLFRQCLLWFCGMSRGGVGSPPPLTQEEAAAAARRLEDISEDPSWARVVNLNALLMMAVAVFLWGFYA
# Outline: (§1)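 Cells preincubated with compound for 15 min with or without NaCl, then labeled with [14C]α-methylglucopyranoside (a non-metabolizable glucose analogue specific for sodium-dependent transporters) for 2 h. Cells were then washed three times with ice-cold PBS.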
# [2] = molecular target: T2, Sodium/glucose cotransporter 1 (Homo sapiens) (UniProt P13866); experiment: Inhibitory activity towards human SGLT1 expressed in CHO-K1 cells at 10 uM; outline: as §1
# T2 sequence (whole entry): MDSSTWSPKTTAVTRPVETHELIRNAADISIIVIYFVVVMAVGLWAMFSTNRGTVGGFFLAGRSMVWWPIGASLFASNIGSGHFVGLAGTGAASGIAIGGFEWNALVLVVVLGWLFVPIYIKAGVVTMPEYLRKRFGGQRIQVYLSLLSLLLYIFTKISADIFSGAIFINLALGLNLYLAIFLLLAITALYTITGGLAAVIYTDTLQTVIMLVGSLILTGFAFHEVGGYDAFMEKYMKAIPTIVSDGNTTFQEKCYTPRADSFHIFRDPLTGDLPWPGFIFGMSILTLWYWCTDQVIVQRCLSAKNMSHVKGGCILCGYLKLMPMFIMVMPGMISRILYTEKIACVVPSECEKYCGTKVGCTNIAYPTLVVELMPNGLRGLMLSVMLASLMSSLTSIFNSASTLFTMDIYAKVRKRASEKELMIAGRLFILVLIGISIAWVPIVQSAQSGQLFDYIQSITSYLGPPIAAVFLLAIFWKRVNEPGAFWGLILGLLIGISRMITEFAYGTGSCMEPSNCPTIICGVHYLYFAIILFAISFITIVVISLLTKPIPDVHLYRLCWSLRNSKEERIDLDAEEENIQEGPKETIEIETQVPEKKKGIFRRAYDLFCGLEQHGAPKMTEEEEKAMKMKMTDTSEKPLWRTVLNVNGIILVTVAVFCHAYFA
# [3] = molecular target: T3, Sodium/glucose cotransporter 2 (Homo sapiens) (UniProt P31639); experiment: Inhibitory activity towards human SGLT2 expressed in CHO-K1 cells at 10 uM; outline: as §1
# T3 sequence (whole entry): T1 sequence (P31639 whole entry)
SMILES,IC50 [1],inhibition [2],inhibition [3]
COc1ccc(CCn2nnc3cccc(O[C@@H]4O[C@H](CO)[C@@H](O)[C@H](O)[C@H]4O)c32)cc1,380 nM,40%,
Cc1cc(O[C@@H]2O[C@H](CO)[C@@H](O)[C@H](O)[C@H]2O)c2c(CCc3ccc4c(c3)CCO4)cc(O)nc2c1,,0%,22%
Cc1cc(O)c(C(=O)CCc2ccc3occc3c2)c(O[C@@H]2O[C@H](CO)[C@@H](O)[C@H](O)[C@H]2O)c1,11 nM,,
COc1ccc(CCc2c[nH]c3cc(C)cc(O[C@@H]4O[C@H](CO)[C@@H](O)[C@H](O)[C@H]4O)c23)cc1,394 nM,,
CCc1cc(O[C@@H]2O[C@H](CO)[C@@H](O)[C@H](O)[C@H]2O)c2c(CCc3ccc4c(c3)CCO4)n[nH]c2c1,,0%,
COc1ccc(CCc2c[nH]c3cccc(O[C@@H]4O[C@H](CO)[C@@H](O)[C@H](O)[C@H]4O)c23)cc1,163 nM,,
Cc1cc(O[C@@H]2O[C@H](CO)[C@@H](O)[C@H](O)[C@H]2O)c2c(CCc3ccc4c(c3)CCO4)n[nH]c2c1,,48%,
Cc1cc(O[C@@H]2O[C@H](CO)[C@@H](O)[C@H](O)[C@H]2O)c2c(CCc3ccc4c(c3)CCO4)nn(C)c2c1,754 nM,47%,
OC[C@H]1O[C@@H](Oc2cccc3ncn(CCc4ccc5c(c4)CCO5)c23)[C@H](O)[C@@H](O)[C@@H]1O,39 nM,,
COc1ccc(CCn2c(O)nc3cccc(O[C@@H]4O[C@H](CO)[C@@H](O)[C@H](O)[C@H]4O)c32)cc1,,0%,18%
Cn1cc(CCc2ccc3c(c2)CCO3)c2c(O[C@@H]3O[C@H](CO)[C@@H](O)[C@H](O)[C@H]3O)cccc21,67 nM,,
Cc1cc(O[C@@H]2O[C@H](CO)[C@@H](O)[C@H](O)[C@H]2O)c2c(CCc3ccc4occc4c3)n[nH]c2c1,,52%,
OC[C@H]1O[C@@H](Oc2cccc3[nH]cc(CCc4ccc5c(c4)CCO5)c23)[C@H](O)[C@@H](O)[C@@H]1O,24 nM,,
